What all share (type): functional
Common to all, as to settings: variant bovis BCG, 168 h, time 7 day

The subject of test [1] is Mycobacterium tuberculosis. Nature of the test: Antibacterial activity against wild type Mycobacterium bovis BCG assessed as bacterial growth inhibition incubated for 7 days by resazurin assay. Summed up: (§1)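 M. bovis BCG Pasteur carrying pMV261 (constitutive expression) with Mt-dprE1, Mt-dprE2 or empty vector; MIC after 7 days' exposure to compound, viability read as endogenous reductase conversion of resazurin to resorufin. INH used as control.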
On the technique in general: Resazurin is reduced to fluorescent resorufin, in cell work by metabolically active cells.

Test [2] relates to Mycobacterium tuberculosis. The experiment in a line: Antibacterial activity against Mycobacterium bovis BCG transfected with pMV261:Mt-dprE2 assessed as bacterial growth inhibition incubated for 7 days by resazurin assay. The method, boiled down: as §1
Test [3] relates to Mycobacterium tuberculosis. Nature of the test: Antibacterial activity against Mycobacterium bovis BCG transfected with pMV261:Mt-dprE1 assessed as bacterial growth inhibition incubated for 7 days by resazurin assay. The method, boiled down:
as §1

Values after ≈ are worked out from the molar mass of the structure shown.

In general, MIC refers to the lowest concentration that inhibits growth of the organism.

As to `CCOC(=O)NC(=O)c1ccsc1NC(=O)c1ccc(C(=O)N2CCCCC2)s1`, the MIC in test [1] amounted to 0.28 µg/mL (≈ 0.643 µM); in test [2] it was 0.56 µg/mL (≈ 1.29 µM); in test [3] it was 8.96 µg/mL (≈ 20.6 µM).
With `COC(=O)NC(=O)c1ccsc1NC(=O)c1ccc(C(=O)N2CCCCC2)cc1`, the MIC stood at 0.76 µg/mL (≈ 1.83 µM) in test [1], 1.52 µg/mL (≈ 3.66 µM) in test [2] and 12.2 µg/mL (≈ 29.3 µM) in test [3].
On to `O=C(Nc1sccc1C(=O)Nc1nccc(C(F)(F)F)n1)c1ccc(C(=O)N2CCCCC2)cc1`, for which the MIC is 1.6 µg/mL (≈ 3.18 µM) in test [1], 1.6 µg/mL (≈ 3.18 µM) in test [2] and 12.8 µg/mL (≈ 25.4 µM) in test [3].
Regarding `COC(=O)NC(=O)c1ccsc1NC(=O)c1ccc(C(=O)N2CCCCC2)c(F)c1`, the MIC in test [2] is 0.25 µg/mL (≈ 0.577 µM); in test [3], > 1.98 µg/mL.
`CCOC(=O)NC(=O)c1ccsc1NC(=O)c1ccc(C(=O)N2CCCCC2)c(F)c1`: the MIC in test [1] is 0.064 µg/mL (≈ 0.143 µM); in test [3], > 0.51 µg/mL.
Consider `CCOC(=O)NC(=O)c1ccsc1NC(=O)c1nc2ccccc2s1`, for which the MIC in test [3] worked out at 15.4 µg/mL (≈ 40.9 µM).
Take `CCOC(=O)NC(=O)c1ccsc1NC(=O)c1ccc(C(=O)N2CCCCC2)cc1`: the results for the MIC in test [1], in test [2] and in test [3] were 0.32 µg/mL (≈ 0.745 µM), 0.32 µg/mL (≈ 0.745 µM) and > 1.28 µg/mL, respectively.

The values above are taken from ChEMBL document CHEMBL4831479, “Discovery of Novel Thiophene-arylamide Derivatives as DprE1 Inhibitors with Potent Antimycobacterial Activities” (J Med Chem, 2021).
